# Measured values reported in ChEMBL document CHEMBL4814044, “Design and synthesis, biological evaluation of bis-(1,2,3- and 1,2,4)-triazole derivatives as potential antimicrobial and antifungal agents” (2021).
# What was measured:
# Type in all cases: functional
# Saccharomyces cerevisiae [1] = experiment: Antifungal activity against Saccharomyces cerevisiae MTCC 1344 assessed as zone of inhibition at 36 uM incubated for 2 days by cross streak plate method; conditions: MTCC 1344, 48 h, time 2 day, read-out: IZ
# Outline: (§1)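 S. cerevisiae MTCC 1344 cultures were incubated for 2 days at 37 °C and then tested by the cross streak plate method.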
# Saccharomyces cerevisiae [2] = experiment: Antifungal activity against Saccharomyces cerevisiae MTCC 1344 assessed as zone of inhibition at 48 uM incubated for 2 days by cross streak plate method; conditions: MTCC 1344, 48 h, time 2 day, read-out: IZ; outline: as §1
# Saccharomyces cerevisiae [3] = experiment: Antifungal activity against Saccharomyces cerevisiae MTCC 1344 assessed as zone of inhibition at 24 uM incubated for 2 days by cross streak plate method; conditions: MTCC 1344, 48 h, time 2 day, read-out: IZ
# Outline: (§2)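 Fungal strain (A. niger MTCC 404 or S. cerevisiae MTCC 1344) was incubated with the compound for 2 days at 37 °C. Growth inhibition was then assessed by the cross streak plate method.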
# Aspergillus niger [4] = experiment: Antifungal activity against Aspergillus niger MTCC 404 assessed as zone of inhibition at 48 uM incubated for 2 days by cross streak plate method; conditions: MTCC 404, 48 h, time 2 day, read-out: IZ; outline: as §2
# Aspergillus niger [5] = experiment: Antifungal activity against Aspergillus niger MTCC 404 assessed as zone of inhibition at 36 uM incubated for 2 days by cross streak plate method; conditions: MTCC 404, 48 h, time 2 day, read-out: IZ; outline: as §2
# Aspergillus niger [6] = experiment: Antifungal activity against Aspergillus niger MTCC 404 assessed as zone of inhibition at 24 uM incubated for 2 days by cross streak plate method; conditions: MTCC 404, 48 h, time 2 day, read-out: IZ; outline: as §2
smiles,measurement,setting,value
Clc1ccc(COC(Cn2ccnc2)c2ccc(Cl)cc2Cl)c(Cl)c1 (stereo unspecified) [MICONAZOLE],zone of inhibition at 36 µM,Saccharomyces cerevisiae [1],9 mm
same,zone of inhibition at 48 µM,Saccharomyces cerevisiae [2],12 mm
same,zone of inhibition at 24 µM,Saccharomyces cerevisiae [3],8 mm
same,zone of inhibition at 48 µM,Aspergillus niger [4],12 mm
same,zone of inhibition at 36 µM,Aspergillus niger [5],10 mm
same,zone of inhibition at 24 µM,Aspergillus niger [6],8 mm
